ChEMBL document CHEMBL4715693, “Synthesis and antiviral properties of novel indole-based thiosemicarbazides and 4-thiazolidinones” (Bioorg Med Chem, 2016)
≈ marks a conversion by molar mass, not a printed value.

Key:
[1] = system: Vesicular stomatitis virus; experiment: Antiviral activity against Vesicular stomatitis virus infected in human HeLa cells assessed as reduction in virus-induced cytopathic effect incubated for 3 to 6 days by light microscopic analysis; type: functional, organism-based
In short: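 CPE reduction assay: virus and serial compound dilutions added together to subconfluent HeLa (vesicular stomatitis, Coxsackie B4, respiratory syncytial) or Vero (Coxsackie B4, Sindbis, Punta Toro) cultures. Incubated 3–6 days at 37 °C. Mean ± SEM of three independent tests.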

Coxsackievirus B4 [2] = experiment: Antiviral activity against Human coxsackievirus B4 infected in human HeLa cells assessed as reduction in virus-induced cytopathic effect incubated for 3 to 6 days by light microscopic analysis; type: functional, organism-based; conditions: Enterovirus B
In short: (§1)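 CPE reduction assay: virus and serial compound dilutions added together to subconfluent HeLa (vesicular stomatitis, Coxsackie B4, respiratory syncytial) or Vero (Coxsackie B4, Sindbis, Punta Toro) cultures. Incubated 3–6 days at 37 °C. […] Mean ± SEM of three independent tests.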

[3] = system: Respiratory syncytial virus; experiment: Antiviral activity against Respiratory syncytial virus infected in human HeLa cells assessed as reduction in virus-induced cytopathic effect incubated for 3 to 6 days by light microscopic analysis; type: functional, organism-based; in short: as §1
Human respirovirus 3 = experiment: Antiviral activity against Human parainfluenza virus 3 infected in African green monkey Vero cells assessed as reduction in virus-induced cytopathic effect incubated for 3 to 6 days by light microscopic analysis; type: functional, organism-based; conditions: Human respirovirus 3, Vero
[4] = system: Mammalian orthoreovirus 1; experiment: Antiviral activity against Mammalian orthoreovirus 1 infected in African green monkey Vero cells assessed as reduction in virus-induced cytopathic effect incubated for 3 to 6 days by light microscopic analysis; type: functional, organism-based; conditions: Mammalian orthoreovirus 1, Vero
Sindbis virus = experiment: Antiviral activity against Sindbis virus infected in African green monkey Vero cells assessed as reduction in virus-induced cytopathic effect incubated for 3 to 6 days by light microscopic analysis; type: functional, organism-based; in short: as §1
Coxsackievirus B4 [5] = experiment: Antiviral activity against Human coxsackievirus B4 infected in African green monkey Vero cells assessed as reduction in virus-induced cytopathic effect incubated for 3 to 6 days by light microscopic analysis; type: functional, organism-based; conditions: Enterovirus B; in short: as §1
Punta Toro virus = experiment: Antiviral activity against Punta Toro virus infected in African green monkey Vero cells assessed as reduction in virus-induced cytopathic effect incubated for 3 to 6 days by light microscopic analysis; type: functional, organism-based; in short: as §1
[6] = Cytotoxicity against African green monkey Vero cells assessed as changes in cell morphology incubated for 3 to 6 days by light microscopy; type: cell-based; conditions: chlorocebus sabaeus, time 3-6 day
In short: (§2)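 Uninfected subconfluent cells (Vero or HeLa, as named) exposed to serial compound dilutions in parallel with the CPE assays, 37 °C, 3–6 days. Cell morphology examined by light microscopy; MCC = minimal concentration causing microscopically detectable changes in morphology.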

Human alphaherpesvirus 1 = experiment: Antiviral activity against Herpes simplex virus 1 infected in human HEL cells assessed as reduction in virus-induced cytopathic effect incubated for 3 to 6 days by light microscopic analysis; type: functional, cell-based; conditions: Human alphaherpesvirus 1, HEL
Human alphaherpesvirus 2 = experiment: Antiviral activity against Herpes simplex virus 2 infected in human HEL cells assessed as reduction in virus-induced cytopathic effect incubated for 3 to 6 days by light microscopic analysis; type: functional, cell-based; conditions: Human alphaherpesvirus 2, HEL
Vaccinia virus = experiment: Antiviral activity against Vaccinia virus infected in human HEL cells assessed as reduction in virus-induced cytopathic effect incubated for 3 to 6 days by light microscopic analysis; type: functional, organism-based; conditions: Orthopoxvirus vaccinia
[7] = system: Human immunodeficiency virus 1; experiment: Antiviral activity against Human immunodeficiency virus 1 infected in human MT4 cells assessed as reduction in virus-induced cytopathic effect incubated for 3 to 6 days by light microscopic analysis; type: functional, organism-based; conditions: Human immunodeficiency virus 1, MT4
[8] = system: Human immunodeficiency virus 2; experiment: Antiviral activity against Human immunodeficiency virus 2 infected in human MT4 cells assessed as reduction in virus-induced cytopathic effect incubated for 3 to 6 days by light microscopic analysis; type: functional, organism-based; conditions: Human immunodeficiency virus 2, MT4
Influenza A virus = experiment: Antiviral activity against influenza A virus infected in dog MDCK cells assessed as reduction in virus-induced cytopathic effect incubated for 3 to 6 days by light microscopic analysis; type: functional, organism-based; conditions: Influenza A virus, MDCK
In short: (§3)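 MDCK cells, subconfluent, received influenza A or B virus together with serial compound dilutions. Incubated 3–6 days at 35 °C.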

Influenza B virus = experiment: Antiviral activity against influenza B virus infected in dog MDCK cells assessed as reduction in virus-induced cytopathic effect incubated for 3 to 6 days by light microscopic analysis; type: functional, organism-based; in short: as §3
Feline coronavirus = experiment: Antiviral activity against Feline coronavirus infected in cat CRFK cells assessed as reduction in virus-induced cytopathic effect incubated for 3 to 6 days by light microscopic analysis; type: functional, organism-based; conditions: Alphacoronavirus 1, CRFK
Felid alphaherpesvirus 1 = experiment: Antiviral activity against Feline herpesvirus infected in cat CRFK cells assessed as reduction in virus-induced cytopathic effect incubated for 3 to 6 days by light microscopic analysis; type: functional, organism-based; conditions: Felid alphaherpesvirus 1, CRFK
[9] = Cytotoxicity against human HEL cells assessed as changes in cell morphology incubated for 3 to 6 days by light microscopy; type: cell-based; conditions: time 3-6 day
In short: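 Human embryonic lung fibroblasts incubated with serial compound dilutions alongside the antiviral assays, 37 °C, 3–6 days. Morphology inspected by light microscopy; minimal cytotoxic concentration taken as lowest concentration giving minimal morphological change.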

[10] = Cytotoxicity against cat CRFK cells assessed as reduction in cell viability incubated for 3 to 6 days by MTS assay; type: cell-based, Felis catus; conditions: crfk, time 3-6 day
In short: (§4)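 CRFK or MT4 cells were exposed to serial compound dilutions alongside the antiviral assays for 3–6 days at 37 °C.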

MT4 = experiment: Cytotoxicity against human MT4 cells assessed as reduction in cell viability incubated for 3 to 6 days by MTS assay; type: cell-based; conditions: time 3-6 day; in short: as §4
[11] = Cytotoxicity against human HeLa cells assessed as changes in cell morphology incubated for 3 to 6 days by light microscopic analysis; type: cell-based; conditions: time 3-6 day; in short: as §2
[12] = Cytotoxicity against dog MDCK cells assessed as changes in cell morphology incubated for 3 to 6 days by light microscopy; type: cell-based, Canis lupus familiaris; conditions: time 3-6 day

Structure (SMILES) | EC50 [1] [µg/mL] | EC50 (Coxsackievirus B4 [2]) [µg/mL] | EC50 [3] [µg/mL] | EC50 (Human respirovirus 3) [µg/mL] | EC50 [4] [µg/mL] | EC50 (Sindbis virus) [µg/mL] | EC50 (Coxsackievirus B4 [5]) [µg/mL] | EC50 (Punta Toro virus) [µg/mL] | EC50 (Human alphaherpesvirus 1) [µg/mL] | EC50 (Human alphaherpesvirus 2) [µg/mL] | EC50 (Vaccinia virus) [µg/mL] | EC50 [7] [µg/mL] | EC50 [8] [µg/mL] | EC50 (Influenza A virus) [µg/mL] | EC50 (Influenza B virus) [µg/mL] | EC50 (Feline coronavirus) [µg/mL] | EC50 (Felid alphaherpesvirus 1) [µg/mL] | MCC [9] [µg/mL] | CC50 [10] [µg/mL] | CC50 (MT4) | also measured
O=C(N/N=C1\SCC(=O)N1CCc1ccccc1)c1[nH]c2ccc(F)cc2c1-c1ccccc1 | > 100 | > 100 | > 100 | > 100 | > 100 | > 100 | > 100 | > 100 | > 100 | > 100 | > 100 | > 100 | > 100 | > 100 | > 100 | > 100 | > 100 | > 10 | 17 (≈ 36 µM) | >= 108 ug ml-1 | MCC [6]: 10 µg/mL
O=C(NNC(=S)NCc1ccccc1)c1[nH]c2ccc(F)cc2c1-c1ccccc1 | > 100 | > 100 | > 100 | > 100 | > 100 | > 100 | > 100 | > 100 | > 100 | > 100 | > 100 | > 100 | > 100 | > 100 | > 100 | > 100 | > 100 | > 10 | 1.9 (≈ 4.54 µM) | 11 µg/mL (≈ 26.3 µM) | MCC [11]: 4 µg/mL; MCC [6]: 10 µg/mL
CCN1C(=O)CS/C1=N\NC(=O)c1[nH]c2ccc(F)cc2c1-c1ccccc1 | > 100 | > 100 | > 100 | > 100 | > 100 | > 100 | > 100 | > 100 | > 100 | > 100 | > 100 | > 100 | > 100 | > 100 | > 100 | > 100 | > 100 | > 100 | > 100 | > 125 µg/mL | MCC [6]: 20 µg/mL
O=C(NNC(=S)NCCc1ccccc1)c1[nH]c2ccc(F)cc2c1-c1ccccc1 | > 100 | > 100 | > 100 | > 100 | > 100 | > 100 | > 100 | > 100 | > 100 | > 100 | > 100 | > 100 | > 100 | > 100 | > 100 | > 100 | > 100 | 10 | 1.9 (≈ 4.39 µM) | 11 µg/mL (≈ 25.4 µM) | MCC [11]: 4 µg/mL; MCC [6]: 10 µg/mL; MCC [12]: 2 µg/mL
CN1C(=O)CS/C1=N\NC(=O)c1[nH]c2ccc(F)cc2c1-c1ccccc1 | > 100 | > 100 | > 100 | > 100 | > 100 | > 100 | > 100 | > 100 | > 100 | > 100 | > 100 | > 100 | > 100 | > 100 | > 100 | > 100 | > 100 | > 100 | > 100 | > 125 µg/mL | MCC [6]: 20 µg/mL
O=C(N/N=C1\SCC(=O)N1Cc1ccccc1)c1[nH]c2ccc(F)cc2c1-c1ccccc1 | > 100 | > 100 | > 100 | > 100 | > 100 | > 100 | > 100 | > 100 | > 100 | > 100 | > 100 | > 100 | > 100 | > 100 | > 100 | > 100 | > 100 | > 10 | > 100 | 38 µg/mL (≈ 82.9 µM) | MCC [6]: ≥ 10 µg/mL
CCCCN1C(=O)CS/C1=N\NC(=O)c1[nH]c2ccc(F)cc2c1-c1ccccc1 | > 100 | > 100 | > 100 | > 100 | > 100 | > 100 | > 100 | > 100 | > 100 | > 100 | > 100 | > 100 | > 100 | > 100 | > 100 | > 100 | > 100 | > 10 | > 100 | >= 98 ug ml-1 | –
